Results as given in ChEMBL document CHEMBL3421533, “The Discovery of Orally Bioavailable Tyrosine Threonine Kinase (TTK) Inhibitors: 3-(4-(heterocyclyl)phenyl)-1H-indazole-5-carboxamides as Anticancer Agents” (J Med Chem, 2015).
pEC50, pIC50: −log10 of the molar value.

What was measured:
[1] = Cytotoxicity against human SKOV3 cells after 5 days by sulforhodamine B assay; format: functional; conditions: SK-OV-3, 120 h
Outline: (§1)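 Cancer lines were seeded at 800–6000 cells per well according to growth rate, 24 h before compound overlay. After culture, cells were fixed in situ and stained with sulforhodamine B. GI50 values were derived by curve fitting.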

Cytochrome P450 3A4 = Cytochrome P450 3A4 (Homo sapiens, UniProt P08684); test: Inhibition of human CYP3A4 using BFC as substrate preincubated for 10 mins followed by enzyme/substrate addition measured after 30 mins by fluorescence assay; format: ADME
Cytochrome P450 3A4, sequence (P08684 whole entry): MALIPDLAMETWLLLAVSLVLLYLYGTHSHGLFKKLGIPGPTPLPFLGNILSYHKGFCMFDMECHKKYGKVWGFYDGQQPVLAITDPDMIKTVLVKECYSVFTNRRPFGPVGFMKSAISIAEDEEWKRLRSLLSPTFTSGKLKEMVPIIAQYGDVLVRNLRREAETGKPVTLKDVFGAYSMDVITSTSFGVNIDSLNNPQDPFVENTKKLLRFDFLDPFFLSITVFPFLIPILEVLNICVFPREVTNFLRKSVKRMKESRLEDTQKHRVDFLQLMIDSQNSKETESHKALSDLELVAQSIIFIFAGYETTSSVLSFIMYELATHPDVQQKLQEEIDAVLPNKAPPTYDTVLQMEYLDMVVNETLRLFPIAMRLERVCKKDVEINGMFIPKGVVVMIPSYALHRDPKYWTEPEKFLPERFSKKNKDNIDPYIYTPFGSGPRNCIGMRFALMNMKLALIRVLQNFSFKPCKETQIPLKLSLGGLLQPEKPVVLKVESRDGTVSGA

[2] = biological target: T1, Dual specificity protein kinase TTK (Homo sapiens, UniProt P33981); test: Inhibition of TTK (unknown origin) transfected in human HCT116 cells after 4 hrs by near infrared imager analysis; format: cell-based, HCT-116
T1 sequence (P33981 whole entry): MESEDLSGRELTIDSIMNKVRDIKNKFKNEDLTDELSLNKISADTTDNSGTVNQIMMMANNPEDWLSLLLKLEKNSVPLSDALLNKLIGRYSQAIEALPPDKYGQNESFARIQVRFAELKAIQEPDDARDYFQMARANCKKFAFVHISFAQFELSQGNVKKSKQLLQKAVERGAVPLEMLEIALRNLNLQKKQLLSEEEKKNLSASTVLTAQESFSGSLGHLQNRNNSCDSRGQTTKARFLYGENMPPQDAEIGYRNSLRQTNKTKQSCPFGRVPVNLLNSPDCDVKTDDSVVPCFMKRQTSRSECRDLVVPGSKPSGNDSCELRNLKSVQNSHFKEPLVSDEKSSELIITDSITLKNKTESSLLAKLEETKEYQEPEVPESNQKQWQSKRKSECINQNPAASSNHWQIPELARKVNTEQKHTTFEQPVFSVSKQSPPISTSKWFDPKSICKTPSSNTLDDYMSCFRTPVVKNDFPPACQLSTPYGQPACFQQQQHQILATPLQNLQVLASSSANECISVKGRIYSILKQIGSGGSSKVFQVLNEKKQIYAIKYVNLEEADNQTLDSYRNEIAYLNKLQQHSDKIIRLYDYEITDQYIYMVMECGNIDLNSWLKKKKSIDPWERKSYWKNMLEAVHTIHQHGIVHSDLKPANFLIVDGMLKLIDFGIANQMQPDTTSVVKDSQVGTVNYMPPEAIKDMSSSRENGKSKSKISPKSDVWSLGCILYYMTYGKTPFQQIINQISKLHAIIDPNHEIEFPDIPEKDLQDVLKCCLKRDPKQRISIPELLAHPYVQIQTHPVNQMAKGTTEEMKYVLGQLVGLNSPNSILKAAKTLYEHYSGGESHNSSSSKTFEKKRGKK
Outline: (§2)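 HCT116 cells transfected with wild-type TTK were arrested with nocodazole (200 ng/mL, 17 h). They were pretreated with MG132 (15 μM, 30 min), then exposed to compound or DMSO for 4 h. Blots were probed for phospho-TTK (Thr12/Ser15), phospho-Aurora A (Thr288)/B (Thr232), TTK and GAPDH. Bands were quantified by near-infrared imaging, and EC50 was fitted.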

HCT-116 = test: Induction of chromosome segregation defect in human HCT116 cells assessed as anaphase and telophase cells with lagging chromosomes at 100 nM incubated for 6 hrs post double thymidine block by DAPI staining-based immunofluorescence microscopic analysis (reference value: 19 +/- 2%); format: functional
[3] = Cmax in athymic CD1 nude mouse at 10 mg/kg, po by LC-MS/MS analysis; format: ADME, organism-based; set-up: dose 10 mg/kg, route oral; conditions: athymic CD1 nude, in vivo
[4] = Cytotoxicity against human OV90 cells after 5 days by sulforhodamine B assay; format: functional; conditions: OV-90, 120 h; outline: as §1
Mus musculus = test: Toxicity in po dosed CD-1 nude mouse assessed as signs of overt toxicity administered as qd for 21 days; format: organism-based; conditions: in vivo, 504 h
Outline: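 Female nude mice bearing subcutaneous tumors (80–120 mm³ at randomization) received vehicle (10% NMP/40% PEG400/50% water) or compound by daily oral dosing for 21 days. Doses were the MTD and ~2/3 MTD. Body weight and tumor volume were measured three times weekly. The MTD criterion (n = 3) was no body-weight loss over 20% and not moribund.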

[5] = biological target: Aurora kinase B/Inner centromere protein (Homo sapiens, UniProt Q96GD4); test: Inhibition of AURKB/INCENP (unknown origin) transfected in human HCT116 cells after 4 hrs by near infrared imager analysis; format: cell-based, HCT-116; outline: as §2
Aurora kinase B/Inner centromere protein, sequence (Q96GD4 whole entry): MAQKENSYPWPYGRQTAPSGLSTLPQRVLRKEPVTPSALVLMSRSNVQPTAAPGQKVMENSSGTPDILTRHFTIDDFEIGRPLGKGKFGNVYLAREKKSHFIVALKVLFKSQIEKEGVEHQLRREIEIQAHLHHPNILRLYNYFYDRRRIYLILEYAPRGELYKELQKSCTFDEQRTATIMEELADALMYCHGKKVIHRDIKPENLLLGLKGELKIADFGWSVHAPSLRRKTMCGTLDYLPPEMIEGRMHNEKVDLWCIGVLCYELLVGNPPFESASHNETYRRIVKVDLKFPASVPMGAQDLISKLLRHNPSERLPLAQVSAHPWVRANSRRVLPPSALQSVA
Aurora kinase B/Inner centromere protein, sequence (Q9NQS7 whole entry, further chain): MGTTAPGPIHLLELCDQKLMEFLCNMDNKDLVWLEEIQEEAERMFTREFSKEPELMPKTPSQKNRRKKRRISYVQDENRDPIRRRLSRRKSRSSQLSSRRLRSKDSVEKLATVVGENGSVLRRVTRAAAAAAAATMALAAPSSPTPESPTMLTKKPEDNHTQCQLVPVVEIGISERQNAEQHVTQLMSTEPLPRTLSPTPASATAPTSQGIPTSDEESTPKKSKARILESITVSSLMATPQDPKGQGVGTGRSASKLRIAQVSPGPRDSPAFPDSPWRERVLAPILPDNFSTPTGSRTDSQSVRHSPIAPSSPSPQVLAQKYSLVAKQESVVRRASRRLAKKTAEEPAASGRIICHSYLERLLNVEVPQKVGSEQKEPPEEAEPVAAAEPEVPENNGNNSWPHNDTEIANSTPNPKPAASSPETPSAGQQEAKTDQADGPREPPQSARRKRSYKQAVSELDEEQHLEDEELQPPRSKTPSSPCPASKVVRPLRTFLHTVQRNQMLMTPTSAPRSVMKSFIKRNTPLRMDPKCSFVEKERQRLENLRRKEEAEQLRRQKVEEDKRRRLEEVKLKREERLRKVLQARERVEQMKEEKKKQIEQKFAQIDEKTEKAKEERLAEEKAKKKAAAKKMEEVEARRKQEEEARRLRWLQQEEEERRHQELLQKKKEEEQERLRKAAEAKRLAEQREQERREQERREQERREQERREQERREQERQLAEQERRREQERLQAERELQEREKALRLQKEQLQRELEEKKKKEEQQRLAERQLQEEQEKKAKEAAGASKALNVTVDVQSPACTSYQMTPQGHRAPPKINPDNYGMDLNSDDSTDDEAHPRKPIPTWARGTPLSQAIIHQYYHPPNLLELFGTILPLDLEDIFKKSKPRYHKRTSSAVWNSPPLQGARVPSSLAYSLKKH

[6] = Cytotoxicity against HMEC after 5 days by sulforhodamine B assay; format: cell-based; conditions: human, HMEC cells
Outline: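 Cells were seeded at 800–6000 per well according to growth rate, 24 h before compound overlay. After culture they were fixed in situ and stained with sulforhodamine B. GI50 was calculated by curve fitting.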

[7] = biological target: Muscle, skeletal receptor tyrosine-protein kinase (Homo sapiens, UniProt O15146); test: Inhibition of human MuSK by millipore radiometric assay
Muscle, skeletal receptor tyrosine-protein kinase, sequence (O15146 whole entry): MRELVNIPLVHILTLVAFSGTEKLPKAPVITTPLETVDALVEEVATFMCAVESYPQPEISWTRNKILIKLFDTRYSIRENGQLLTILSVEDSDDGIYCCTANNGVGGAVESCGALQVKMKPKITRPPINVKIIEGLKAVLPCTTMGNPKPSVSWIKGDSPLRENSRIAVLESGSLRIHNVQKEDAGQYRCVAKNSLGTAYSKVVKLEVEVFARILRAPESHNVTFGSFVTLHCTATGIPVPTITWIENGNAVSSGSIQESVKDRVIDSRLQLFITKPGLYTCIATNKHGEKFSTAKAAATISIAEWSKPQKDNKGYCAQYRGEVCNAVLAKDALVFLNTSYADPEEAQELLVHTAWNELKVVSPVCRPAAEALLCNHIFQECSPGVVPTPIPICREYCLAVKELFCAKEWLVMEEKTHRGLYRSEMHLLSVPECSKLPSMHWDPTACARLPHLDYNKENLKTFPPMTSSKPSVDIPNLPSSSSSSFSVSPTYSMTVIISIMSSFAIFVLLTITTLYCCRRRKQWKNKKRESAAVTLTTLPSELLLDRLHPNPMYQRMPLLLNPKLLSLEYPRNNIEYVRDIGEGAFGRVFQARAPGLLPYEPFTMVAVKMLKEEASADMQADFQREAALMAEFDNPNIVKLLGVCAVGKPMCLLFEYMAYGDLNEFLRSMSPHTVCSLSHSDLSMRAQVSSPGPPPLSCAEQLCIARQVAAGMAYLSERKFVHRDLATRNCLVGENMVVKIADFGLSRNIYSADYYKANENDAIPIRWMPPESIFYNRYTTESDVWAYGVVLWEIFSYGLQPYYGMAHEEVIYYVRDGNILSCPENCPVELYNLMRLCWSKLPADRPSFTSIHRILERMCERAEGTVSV
Outline: (§3)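 Radiometric profiling against a 278-kinase panel was done with ATP at Km. Half-maximal inhibitory concentrations were then determined for the kinases most inhibited.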

MDA-MB-468 = test: Cytotoxicity against human MDA-MB-468 cells after 5 days by sulforhodamine B assay; format: functional; outline: as §1
[8] = AUCinfinity in Sprague-Dawley rat at 1 mg/kg, iv by LC-MS/MS analysis; format: ADME, organism-based; set-up: time infinity, dose 1 mg/kg, route intravenous; conditions: plasma
[9] = biological target: Mast/stem cell growth factor receptor Kit (Homo sapiens, UniProt P10721); test: Inhibition of human cKit by millipore radiometric assay; outline: as §3
[10] = biological target: Proto-oncogene tyrosine-protein kinase receptor Ret (Homo sapiens, UniProt P07949, V804L); test: Inhibition of human Ret V804L mutant by millipore radiometric assay; outline: as §3
Proto-oncogene tyrosine-protein kinase receptor Ret, sequence (P07949 29-1114 V804L limits assumed): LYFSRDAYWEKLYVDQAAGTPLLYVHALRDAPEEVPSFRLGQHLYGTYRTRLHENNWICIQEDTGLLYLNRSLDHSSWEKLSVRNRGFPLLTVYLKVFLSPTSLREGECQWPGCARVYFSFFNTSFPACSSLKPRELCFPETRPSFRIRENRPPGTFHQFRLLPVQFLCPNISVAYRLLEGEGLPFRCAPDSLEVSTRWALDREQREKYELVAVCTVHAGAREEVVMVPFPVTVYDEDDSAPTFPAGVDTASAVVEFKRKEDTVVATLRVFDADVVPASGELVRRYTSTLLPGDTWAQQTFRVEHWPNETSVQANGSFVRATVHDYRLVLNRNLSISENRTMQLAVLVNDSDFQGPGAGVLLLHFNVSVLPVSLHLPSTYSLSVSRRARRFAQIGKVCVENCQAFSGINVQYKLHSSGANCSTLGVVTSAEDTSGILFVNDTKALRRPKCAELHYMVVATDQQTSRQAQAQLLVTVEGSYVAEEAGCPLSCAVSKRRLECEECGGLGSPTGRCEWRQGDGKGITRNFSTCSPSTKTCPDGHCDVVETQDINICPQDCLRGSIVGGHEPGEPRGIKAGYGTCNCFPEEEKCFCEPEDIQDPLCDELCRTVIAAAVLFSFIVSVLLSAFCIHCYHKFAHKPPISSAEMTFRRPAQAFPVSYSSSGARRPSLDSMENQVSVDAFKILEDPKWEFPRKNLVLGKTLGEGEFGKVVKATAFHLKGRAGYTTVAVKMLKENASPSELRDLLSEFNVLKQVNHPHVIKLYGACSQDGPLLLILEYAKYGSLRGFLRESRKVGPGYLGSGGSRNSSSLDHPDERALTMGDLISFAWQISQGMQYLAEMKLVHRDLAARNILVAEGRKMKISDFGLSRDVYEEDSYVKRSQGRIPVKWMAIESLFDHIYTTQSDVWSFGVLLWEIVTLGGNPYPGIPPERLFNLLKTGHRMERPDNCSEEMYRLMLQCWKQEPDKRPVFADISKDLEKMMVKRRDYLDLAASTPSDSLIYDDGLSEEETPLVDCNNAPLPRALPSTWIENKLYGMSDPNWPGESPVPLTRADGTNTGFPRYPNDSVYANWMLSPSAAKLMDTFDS

[11] = Cytotoxicity against human HCT116 cells after 5 days by sulforhodamine B assay; format: functional, HCT-116; outline: as §1
[12] = AUCinfinity in Sprague-Dawley rat at 5 mg/kg, po by LC-MS/MS analysis; format: ADME, organism-based; set-up: time infinity, dose 5 mg/kg, route oral; conditions: plasma
MDA-MB-231 = test: Cytotoxicity against human MDA-MB-231 cells after 5 days by sulforhodamine B assay; format: functional; conditions: MDA-MB-231, 120 h; outline: as §1
[13] = Clearance in Sprague-Dawley rat at 1 mg/kg, iv by LC-MS/MS analysis; format: ADME, organism-based; set-up: dose 1 mg/kg, route intravenous; conditions: in vivo
[14] = biological target: Maternal embryonic leucine zipper kinase (Homo sapiens, UniProt Q14680); test: Inhibition of human MELK by millipore radiometric assay; outline: as §3
Maternal embryonic leucine zipper kinase, sequence (Q14680 whole entry): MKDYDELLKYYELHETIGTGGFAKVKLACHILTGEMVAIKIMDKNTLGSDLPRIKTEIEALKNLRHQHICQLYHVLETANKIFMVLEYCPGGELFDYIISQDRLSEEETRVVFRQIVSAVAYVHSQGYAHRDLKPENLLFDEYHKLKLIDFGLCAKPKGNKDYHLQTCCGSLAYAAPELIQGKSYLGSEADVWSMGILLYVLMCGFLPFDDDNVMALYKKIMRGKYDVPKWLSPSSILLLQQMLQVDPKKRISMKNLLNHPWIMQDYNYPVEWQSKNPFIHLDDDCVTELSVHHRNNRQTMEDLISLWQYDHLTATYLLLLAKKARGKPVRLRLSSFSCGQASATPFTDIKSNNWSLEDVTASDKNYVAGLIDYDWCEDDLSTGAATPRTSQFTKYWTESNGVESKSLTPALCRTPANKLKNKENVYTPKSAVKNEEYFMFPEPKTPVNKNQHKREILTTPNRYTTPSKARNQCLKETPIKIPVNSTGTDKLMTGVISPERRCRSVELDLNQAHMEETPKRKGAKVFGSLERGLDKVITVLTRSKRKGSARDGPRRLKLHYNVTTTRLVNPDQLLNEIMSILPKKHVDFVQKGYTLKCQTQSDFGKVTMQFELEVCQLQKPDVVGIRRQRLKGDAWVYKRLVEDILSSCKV

SK-MEL-28 = test: Cytotoxicity against human SK-MEL-28 cells after 5 days by sulforhodamine B assay; format: functional; conditions: SK-MEL-28, 120 h; outline: as §1
A2780 = test: Cytotoxicity against human A2780 cells after 5 days by sulforhodamine B assay; format: functional; conditions: A2780, 120 h; outline: as §1
[15] = AUCinfinity in athymic CD1 nude mouse at 10 mg/kg, po by LC-MS/MS analysis; format: ADME, organism-based, Plasma; set-up: time infinity, dose 10 mg/kg, route oral; conditions: athymic CD1 nude, plasma
[16] = Oral bioavailability in Sprague-Dawley rat at 5 mg/kg by LC-MS/MS analysis; format: ADME, organism-based; conditions: in vivo

Work on `O=C(N[C@@H](c1ccccn1)C1CC1)c1ccc2[nH]nc(-c3ccc(N4[C@H]5CC[C@H]4CC(O)C5)cc3)c2c1` (stereo in doubt; 75) yielded a GI50 [1] of 17 nM, a pIC50 (Cytochrome P450 3A4) of 5.89 and a pEC50 [2] of 7.85. It also gave an Activity (HCT-116) of 61%, a Cmax [3] of 2000 ng/mL and a GI50 [4] of 30 nM. For the same compound, the Activity (Mus musculus) was “Non-toxic”, the pEC50 [5] was less than 5.22 and the GI50 at 120 h [6] was greater than 30000 nM. It also gave a pIC50 [7] of 6.16, a GI50 (MDA-MB-468) of 36 nM and an AUC(0-inf) [8] of 250 ng·h/mL. It also gave a pIC50 [9] of less than 4.52, a pIC50 [10] of 6.60 and a GI50 [11] of 17 nM. For the same compound, the AUC(0-inf) [12] was 550 ng·h/mL, the GI50 (MDA-MB-231) was 70 nM and the clearance [13] was 66 mL/min/kg. The pIC50 [14] was 6.80, the GI50 (SK-MEL-28) was 210 nM and the GI50 (A2780) was 20 nM. It also gave an AUC(0-inf) [15] of 3000 ng·h/mL and a bioavailability [16] of 44%.
